We go through three compounds from ChEMBL document CHEMBL4359825, “Synthesis of novel S-linked dihydroartemisinin derivatives and evaluation of their anticancer activity” (Eur J Med Chem, 2019).

Data set [1] can be described thus: Elimination half-life in Sprague-Dawley rat at 10 mg/kg administered as iv bolus dose by EC-HPLC analysis. It is filed as ADME, organism-based. The following applies: in vivo, read-out: beta t1/2.
Data set [2] can be described thus: Solubility of compound in water. It is filed as physicochemical. The conditions noted are these: buffer.
For data set [3], the system named is PC-3. In words: Cell cycle arrest in human PC3 cells assessed as accumulation at S phase at 3 uM measured after 48 hrs by RNase/propidium iodide staining based flow cytometry analysis (reference value: 42.03 %). It is filed as functional. (A flow cytometer gives signals particle by particle.)
For data set [4], the system named is PC-3. The data set is described as follows: Cell cycle arrest in human PC3 cells assessed as accumulation at G0/G1 phase at 3 uM measured after 48 hrs by RNase/propidium iodide staining based flow cytometry analysis (reference value: 35.13 %). The class given is functional.
Data set [5] has as its system PC-3. In words: Cell cycle arrest in human PC3 cells assessed as accumulation at G2/M phase at 10 uM measured after 48 hrs by RNase/propidium iodide staining based flow cytometry analysis (reference value: 22.84 %). It is filed as functional.
Data set [6] concerns PC-3. The data set is described as follows: Cell cycle arrest in human PC3 cells assessed as accumulation at G0/G1 phase at 10 uM measured after 48 hrs by RNase/propidium iodide staining based flow cytometry analysis (reference value: 35.13 %). The class given is functional.
The subject of data set [7] is PC-3. The data set is described as follows: Induction of apoptosis in human PC3 cells assessed as loss of cell morphology at 3 to 10 uM after 72 hrs by phase contrast microscopy. The class given is functional, cell-based. The essentials:
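PC-3 cells in exponential growth exposed to 3 or 10 μM for 72 h, washed gently with PBS, and apoptotic morphology recorded by phase-contrast microscopy.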

Data set [8] has as its system PC-3. In words: Anticlonogenic activity against human PC3 cells assessed as reduction in colony formation at 10 uM incubated for 72 hrs supplemented with fresh medium containing measured after 15 days by colony formation assay. The class given is functional, cell-based. The essentials: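 Clonogenic assay: PC-3 seeded at 500 cells/well in six-well plates, allowed to adhere overnight, then treated. Medium and compound renewed every 72 h over 15 days. Colonies fixed with 3.7% formaldehyde for 20 min, stained with 0.4% crystal violet and counted. Three experiments, each in quadruplicate, expressed as fold change versus control.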

Data set [9] concerns PC-3. In words: Effect on Pin1 expression in human PC3 cells at 0.1 to 10 uM measured after 72 hrs by Western blot analysis. The class given is functional, cell-based. Put shortly: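 Western blot: PC-3 seeded 1.25 × 10^5/well, exposed to 0.1–10 μM for 72 h. Lysed in 2× SDS buffer and sonicated; 20–25 μg protein run on 12% SDS gel, transferred to PVDF, blocked in 5% BSA/TBST. Primary antibodies overnight, secondary 1 h; ECL detection, β-actin loading control.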

The subject of data set [10] is PC-3. The data set is described as follows: Cell cycle arrest in human PC3 cells assessed as accumulation at G2/M phase at 3 uM measured after 48 hrs by RNase/propidium iodide staining based flow cytometry analysis (reference value: 22.84 %). The class given is functional.
Data set [11] deals with PC-3. In words: Induction of apoptosis in human PC3 cells assessed as nuclear condensation at 3 to 10 uM after 72 hrs by Hoechst 33342 staining based fluorescence microscopy. The class given is functional, cell-based. Put shortly: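 PC-3 cells treated 72 h with 3 or 10 μM, stained with Hoechst 33342 for 15 min at room temperature in the dark, washed with PBS, and nuclei examined by fluorescence microscopy for condensation.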

For data set [12], the system named is PC-3. In words: Cell cycle arrest in human PC3 cells assessed as accumulation at S phase at 10 uM measured after 48 hrs by RNase/propidium iodide staining based flow cytometry analysis (reference value: 42.03 %). The class given is functional.
The test system of data set [13] is MDA-MB-231. The data set is described as follows: Anticancer activity against human MDA-MB-231 cells assessed as reduction in cell viability measured after 72 hrs by MTT assay. The class given is functional, cell-based. The following applies: MDA-MB-231, 72 h.
Data set [14] concerns A-431. The data set is described as follows: Anticancer activity against human A431 cells assessed as reduction in cell viability measured after 72 hrs by MTT assay. It is filed as functional, cell-based. The conditions noted are these: A-431, 72 h. (In general: Tetrazolium assays rely on reduction of a dye to a coloured formazan, in cell work by metabolically active cells.)

The subject of data set [15] is HepG2. In words: Anticancer activity against human HepG2 cells assessed as reduction in cell viability measured after 72 hrs by MTT assay. It is filed as functional, cell-based. The conditions noted are these: HepG2, 72 h.
Data set [16] deals with HepG2. In words: Anticancer activity against human HepG2 cells assessed as cell viability measured after 72 hrs by MTT assay (reference value: 100 +/- 6.5 %). It is filed as functional. The arrangement: concentration or dose not given beside the values.
For the next data set, the system named is HeLa. The data set is described as follows: Anticancer activity against human HeLa cells assessed as cell viability measured after 72 hrs by MTT assay (reference value: 100 +/- 11.5 %). Details: concentration or dose not given beside the values. The class given is functional.
Data set [17] concerns MDA-MB-231. The data set is described as follows: Anticancer activity against human MDA-MB-231 cells assessed as cell viability measured after 72 hrs by MTT assay (reference value: 100 +/- 20.0 %). The class given is functional. The arrangement: concentration or dose not given beside the values.
A further data set relates to A549. The data set is described as follows: Anticancer activity against human A549 cells assessed as cell viability measured after 72 hrs by MTT assay (reference value: 100 +/- 9.6 %). It is filed as functional. Details: concentration or dose not given beside the values.
Data set [18] deals with A-431. In words: Anticancer activity against human A431 cells assessed as cell viability measured after 72 hrs by MTT assay (reference value: 100 +/- 11.7 %). The class given is functional. Details: concentration or dose not given beside the values.
Data set [19] concerns PC-3. The data set is described as follows: Anticancer activity against human PC3 cells assessed as cell viability measured after 72 hrs by MTT assay (reference value: 100 +/- 18.8 %). It is filed as functional. The arrangement: concentration or dose not given beside the values.
The test system of the next data set is LNCaP. In words: Anticancer activity against human LNCAP cells assessed as cell viability measured after 72 hrs by MTT assay (reference value: 100 +/- 5.0 %). The class given is functional. The arrangement: concentration or dose not given beside the values.
The subject of data set [20] is PC-3. In words: Anticancer activity against human PC3 cells assessed as reduction in cell viability measured after 72 hrs by MTT assay. The conditions noted are these: PC-3, 72 h. It is filed as functional, cell-based.

The source made the active and inactive calls. The rule behind the calls is not given here.

For `C[C@H]1[C@@H](O)O[C@@H]2O[C@@]3(C)CC[C@H]4[C@H](C)CC[C@@H]1[C@@]24OO3` [ARTENIMOL], in data set [1], the half-life is less than 1 h. For the same compound, the solubility result in data set [2] is “Soluble”.
Turning to `C[C@@H]1CC[C@H]2[C@@H](C)C(=O)O[C@@H]3O[C@@]4(C)CC[C@@H]1[C@]32OO4` [ARTEMISININ], the Activity in the data set with PC-3 [3] stood at 44.42%; in the data set on PC-3 [4], 33.48%; in the data set on PC-3 [5], 16.07%; in the data set with PC-3 [6], 35.55%; in the data set on PC-3 [10], 22.1%; with PC-3 [12], 48.38%. Further, the result with PC-3 [7], in the data set on PC-3 [8] and in the data set on PC-3 [11] was Active. Moreover, the result in the data set with PC-3 [9] was inactive.
On to `CCCCCCS[C@H]1O[C@@H]2O[C@@]3(C)CC[C@H]4[C@H](C)CC[C@@H]([C@H]1C)[C@@]24OO3`, for which the IC50 (commonly the concentration that gives 50% inhibition) in the data set on MDA-MB-231 [13] turned out to be 3.94 µM; in the data set on A-431 [14], 3.99 µM; in the data set on HepG2 [15], 10.7 µM; in the data set on PC-3 [20], 5.8 µM. Also, the Activity in the data set on HepG2 [16] is listed as 41%; in the data set on HeLa it was 49%; in the data set with MDA-MB-231 [17], 39%; in the data set on A549, 55%; with A-431 [18], 45%; with PC-3 [19], 39%. Besides, in the data set on LNCaP, the Activity stood at 46%.
